Measured values reported in article PMC10586715 (ACS chemical biology, 2023).
Peptide text beside a SMILES is read from it. * marks the point of attachment. Cbz = O=C(OCc1ccccc1)*

Tests used:
[1] = molecular target: T1, sEH (Homo sapiens, UniProt P34913); assay: sEH degradation in HepG2 cells by immunoblot; assay type: cell-based; conditions: for effect of co-treatment on sEH degradation induced by 1a: co-treatment with 1a, immunoblot
T1 sequence (P34913 1-555): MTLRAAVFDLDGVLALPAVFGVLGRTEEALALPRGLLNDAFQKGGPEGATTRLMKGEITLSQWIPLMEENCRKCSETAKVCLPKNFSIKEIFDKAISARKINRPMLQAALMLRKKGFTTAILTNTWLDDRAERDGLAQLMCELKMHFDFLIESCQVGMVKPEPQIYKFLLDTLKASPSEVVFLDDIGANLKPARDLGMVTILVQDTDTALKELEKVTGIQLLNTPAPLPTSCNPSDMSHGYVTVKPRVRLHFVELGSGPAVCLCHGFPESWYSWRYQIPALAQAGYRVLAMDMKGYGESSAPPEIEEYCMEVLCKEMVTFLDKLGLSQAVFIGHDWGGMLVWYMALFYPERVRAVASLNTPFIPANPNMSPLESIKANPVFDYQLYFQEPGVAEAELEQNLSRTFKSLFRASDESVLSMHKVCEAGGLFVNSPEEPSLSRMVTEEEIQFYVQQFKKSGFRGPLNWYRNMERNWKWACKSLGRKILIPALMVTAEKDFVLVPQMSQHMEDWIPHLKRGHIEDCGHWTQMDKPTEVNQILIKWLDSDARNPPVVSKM

[2] = molecular target: T1, sEH; assay: Residual sEH hydrolase activity of treated HepG2 cells; assay type: cell-based; conditions: HepG2, 1 μM, 24 h
[3] = molecular target: T1, sEH; assay: Immunofluorescence colocalization of sEH with compartment markers; assay type: cell-based; conditions: co-treatment with 1a
How it was run: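 Fixed in 4% paraformaldehyde for 20 min, permeabilised with 0.02% Triton X-100, blocked 1 h at room temperature in 5% goat serum with 1% BSA. Mouse anti-sEH plus rabbit anti-LAMP2 at 4 °C overnight; Alexa Fluor 647/488 secondaries (1:500) for 1 h; DAPI 10 min. Imaged at 20x by high-content imaging, automated analysis. Colocalisation area normalised to cell count.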

[4] = molecular target: T1, sEH; assay: sEH level in CRBN-knockout HEK293T cells; assay type: cell-based
How it was run: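 CRBN knockout HEK293T cells were maintained in high-glucose (4.5 g/L) DMEM with 10% fetal bovine serum, 100 units/mL penicillin and streptomycin.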

[5] = system: EPHX2; assay: sEH transcription by qRT-PCR; assay type: cell-based, human

Compound | effect of co-treatment on sEH degradation induced by 1a [1] | other results
NS(=O)(=O)OC[C@@H]1C[C@@H](n2ccc3c(N[C@H]4CCc5ccccc54)ncnc32)C[C@@H]1O [MLN4924] | blocked the sEH degradation | –
trans-4-[4-(3-trifluoromethoxyphenyl-1-ureido)-cyclohexyloxy]-benzoic acid [Compound 1] | counteract the degradation effect | sEH hydrolase activity after treatment [2]: only slight inhibition
CC(C)C[C@H](NC(=O)[C@H](Cc1ccccc1)NC(=O)c1cnccn1)B(O)O [BTZ, bortezomib] | slightly reversed the sEH degradation induced by 1a but higher concentrations failed to block | effect of co-treatment on sEH degradation induced by 1e and 2a ([1]; co-treatment with 1e or 2a): failed to block the degradation
CO/C1=C\C(C)=C\[C@@H](C)[C@@H](O)[C@@H](C)C/C(C)=C/C=C/[C@H](OC)[C@@H]([C@@H](C)[C@@H](O)[C@H](C)[C@@]2(O)C[C@@H](O)[C@H](C)[C@@H](C(C)C)O2)OC1=O [BafA1, bafilomycin A1] | blocked the degradation | effect of co-treatment on 1a-promoted sEH colocalization with LAMP2 [3]: reversed this trend
N#Cc1ccc(COC[C@H]2O[C@@H](n3c(NCc4ccc(Cl)c(Cl)c4)nc4c(N)ncnc43)[C@H](O)[C@@H]2O)cc1 [VER155008] | failed to rescue the sEH degradation | –
CC(C)C[C@@H](C=O)NC(=O)[C@H](CC(C)C)NC(=O)[C@H](CC(C)C)NC(=O)OCc1ccccc1 [MG132] (Cbz-Leu-Leu-Leu-aldehyde) | failed to block the degradation induced by PROTAC 1a and instead promoted sEH degradation | effect on sEH level in CRBN-knockout cells [4]: neither 1a nor MG132 affect sEH level; effect on transcription of sEH [5]: did not affect
